FGF22 binding-1 – shifts melting point of recombinant human FGF22; activity (Tm shift, normalised), % at 9.99 µM; Q9HCT0; recombinant FGF22 thermal shift, SYPRO orange fluorescence; percent of sucrose octasulfate shift, DMSO zero; 1.5% of 340,000 active;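 active means mean Tm shift, scaled 0 neutral to 100 positive control, at about 1.3% or above, every replicate too, limit read from the data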
Target sequence (Q9HCT0 whole entry, looked up): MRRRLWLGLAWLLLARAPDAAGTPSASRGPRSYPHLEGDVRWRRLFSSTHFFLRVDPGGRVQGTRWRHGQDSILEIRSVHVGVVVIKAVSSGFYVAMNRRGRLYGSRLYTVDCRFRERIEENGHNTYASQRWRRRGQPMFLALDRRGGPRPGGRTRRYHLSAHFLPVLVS
EBNA-1 inhibitor – blocks EBNA-1 binding to DNA | EBNA-1 DNA binding, fluorescence polarization | inhibition, % at 14.8 µM | 0.34% of 300,000 active | AID 1950; in the data active means inhibition above about 28%
DNA FID counter – fluorescent intercalator displacement, NS3 helicase counter-screen; AID 1845; inhibition, % at 7.9 µM; 0.17% of 290,000 active; DNA fluorescent intercalator displacement, fluorescence; in the data active means inhibition above about 37%;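 further: 0% = vehicle and 100% = reference compound; higher means more ethidium bromide displaced from hairpin DNA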
ZTA counter – blocks Epstein-Barr virus ZTA, an EBNA-1 counter-screen. ZTA-DNA binding, fluorescence polarization. AID 2234. inhibition, % at 11 µM. 0.15% of 320,000 active. P03206; in the data active means inhibition above about 33%
Target sequence (P03206 whole entry, looked up): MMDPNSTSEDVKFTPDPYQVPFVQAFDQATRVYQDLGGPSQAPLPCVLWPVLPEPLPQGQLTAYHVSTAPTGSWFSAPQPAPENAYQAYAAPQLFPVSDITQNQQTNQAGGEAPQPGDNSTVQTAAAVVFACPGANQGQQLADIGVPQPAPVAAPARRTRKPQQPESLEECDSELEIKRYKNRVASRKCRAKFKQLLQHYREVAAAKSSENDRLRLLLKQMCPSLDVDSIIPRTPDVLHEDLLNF
NR3A LBD binder – modulates the human NR3A ligand-binding domain; NR3A LBD differential scanning fluorimetry, Tm shift; 0% = protein alone, 100% = glycine-bound protein; Tm shift relative to glycine control, % at 25 µM; 2.5% of 340,000 active; AID 1259313;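 active means melting temperature shift of at least 10% of the positive control shift, at one fixed dose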
HCV NS3 hel inh – blocks Hepatitis C virus NS3 helicase unwinding; NS3 helicase DNA unwinding, Cy5 molecular beacon fluorescence; inhibition, % at 10.9 µM; 0.56% of 290,000 active; AID 1800;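 active means inhibition above the mean of all tested compounds plus 3 SD, set per campaign, cut at about 35% in these data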;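 further: 0% = DMSO wells and 100% = thioflavine S control wells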
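Assay system: hepatitis C virus NS3 helicase domain fragment enzyme. Also added: annealed dual-labelled DNA beacon duplex, ATP-started. Timing: 1 h reaction at 25 °C, ATP-initiated. Technique: Cy5 fluorescence at 0 and 60 min, beacon hairpin quenching. Evaluation: % inhibition of unwinding. Replication: one well per compound.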
FGF22 binding-2 – binders of human FGF22 by thermal shift; shares compounds with FGF22 binding-1; thermal shift activity, °C (ΔTm) at 38 µM; 2% of 1,000 active; recombinant FGF22 thermal shift, SYPRO orange fluorescence;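 active means fitted rise in melting shift crosses a set limit at or below the top valid dose tested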
FGF22 TSA – binds human FGF22 shifting its melting temperature; shares compounds with FGF22 binding-1; Thermal shift assay, SYPRO orange, melting temperature shift; Tm shift (activity), % at 38 µM; 50 tested, under 10 active; AID 743017;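 active means compounds whose fitted dose curve of melting temperature shift rises past a set threshold within the tested doses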
SYPRO no-protein – shows thermal shift signal without protein, FGF22 counter-screen; shares compounds with FGF22 binding-1; compound-only SYPRO orange thermal shift counter-screen, no protein; AC50, µM (top dose mostly 38 µM); 2% of 1,000 active;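 active means rising signal whose fitted curve reaches the 0.54 level within the top valid dose, showing a melting point, actives reach about 13 µM in these data; inactive means the rest, including activity in the opposite direction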; further: value is where the raw curve crosses a fixed level and not half-maximal
An asterisk follows results filed as active; i = inactive; . = no result given; ! = a repeat was not active; [ ] = dose if it differs, or a comment. Rows were chosen to be rich in hits. Some 3.6% of all compounds tested hit in one or more screens of this group.

SMILES	FGF22 binding-1	EBNA-1 inhibitor	DNA FID counter	ZTA counter	NR3A LBD binder	HCV NS3 hel inh	FGF22 binding-2	SYPRO no-protein	others
O=C(C[C@@H]1CC[C@H]2[C@@H](COC[C@@H](O)CN2S(=O)(=O)c2cccc(F)c2)O1)Nc1ccc(-c2ccccc2)cc1	-3	.	.	.	.	.	.	.
CCC(=O)N1C[C@H]2[C@@H](c3ccccc31)[C@@H](CO)N2C(=O)Nc1ccccc1	-1	.	.	.	.	.	.	.
COc1ccc(-c2cn(CC[C@@H]3CC[C@@H](NC(=O)Nc4ccc(F)cc4)[C@H](CO)O3)nn2)cc1	.	.	.	.	.	.	-0.17[42 µM]	i
C[C@@H]1CCCCO[C@H](CN(C)C(=O)Cc2ccccc2)[C@H](C)CN([C@H](C)CO)C(=O)c2cc(NS(=O)(=O)c3ccccc3)ccc2O1	-1	.	.	.	.	.	.	.
N#CCC(=O)N/N=C/c1c2ccccc2cc2ccccc12	.	.	-15	.	-1	-2	.	.
CCCNC(=O)N(C)C[C@H]1Oc2cc(-c3cncnc3)ccc2S(=O)(=O)N([C@H](C)CO)C[C@H]1C	0	.	.	.	.	.	.	.
O=C(O)c1ccc(N=Cc2c(O)ccc3ccccc23)cc1	0	-11	0	3	0	4	.	.
CCNC(=O)C[C@@H]1CC[C@H]2[C@H](COc3ccc(NC(=O)Nc4ccc(Cl)cc4)cc3C(=O)N2C)O1	1.2*	.	.	.	.	.	-0.09	i	FGF22 TSA=0
O=C(C[C@@H]1CC[C@H]2[C@@H](COC[C@@H](O)CN2CC2CCOCC2)O1)NCC1CCCCC1	7.9*	.	.	.	.	.	-0.032	i
CO[C@H]1CN(C)C(=O)c2cc(NS(=O)(=O)CC(F)(F)F)ccc2OC[C@@H](C)N(Cc2cccnc2)C[C@H]1C	0	.	.	.	.	.	.	.
C[C@@H]1CN([C@H](C)CO)C(=O)CCCn2nncc2CO[C@H]1CN(C)S(=O)(=O)c1ccc(F)cc1	1.2*!	.	.	.	.	.	0	i
CN1C(=O)c2cc(NC(=O)c3cccc(F)c3)ccc2OC[C@@H]2O[C@H](CC(=O)NCC3CCCCC3)CC[C@@H]21	2.3*!	.	.	.	.	.	-0.16	i
C[C@H](CO)N1C[C@H](C)[C@@H](CN(C)C(=O)Nc2cccc3ccccc23)Oc2c(NS(C)(=O)=O)cccc2C1=O	1.8*	.	.	.	.	.	0.15[42 µM]	i
C[C@@H]1CCCCO[C@@H](CN(C)S(C)(=O)=O)[C@@H](C)CN([C@H](C)CO)C(=O)c2cc(NC(=O)c3ccncc3)ccc2O1	0	.	.	.	.	.	.	.
CNC(=O)C[C@H]1CC[C@@H]2[C@H](COc3ccc(NC(=O)c4ccccc4OC)cc3C(=O)N2C)O1	2.6*	.	.	.	.	.	-0.021	i
CCOC(=O)c1sc(NC(=O)Nc2ccccc2)cc1C	2.1*	7	8	13	43*	-15	-0.38	i
Cc1ccc(Cl)cc1N1CCN(C(=O)Cc2c(C(=O)O)[nH]c3ccc(Cl)cc23)CC1	7.4*	6	-31	20	4	-10	0.23	i
O=C(C[C@H]1C[C@H]2c3cc(NS(=O)(=O)c4ccc(F)cc4)ccc3O[C@H]2[C@H](CO)O1)N1CCc2ccccc2C1	0	.	.	.	.	.	.	.
O=C(NC1CCCCC1)N1CC(=O)N2[C@H](C1)[C@@H](c1ccc(-c3cccc(F)c3)cc1)[C@@H]2CO	2.3*	.	.	.	.	.	-0.042	i
C[C@@H]1CN([C@@H](C)CO)C(=O)c2cccc(NS(=O)(=O)c3cn(C)cn3)c2O[C@@H]1CN(C)Cc1ccc(C(F)(F)F)cc1	0	.	.	.	.	.	.	.
COC(=O)C[C@H]1CC[C@@H]2[C@@H](COc3ccc(NC(=O)Nc4cccc(C#N)c4)cc3C(=O)N2C)O1	2.0*	.	.	.	.	.	-0.093[42 µM]	i	FGF22 TSA=0
O=C(NNC(=O)c1ccccc1F)c1ccc(NS(=O)(=O)c2ccc(F)cc2)cc1	1.8*	.	.	.	1	.	0.07	i
O=C(C[C@@H]1CC[C@H]2[C@@H](COC[C@@H](O)CN2S(=O)(=O)c2cccc(Cl)c2)O1)Nc1ccccc1	1	.	.	.	.	.	.	.
Nc1ccc(C(=O)N/N=C/c2c[nH]c3ccccc23)cc1	2.7*	-1	-3	-6	21*	-14	0.15	i	FGF22 TSA=0
O=C(CCc1ccc(S(=O)(=O)N2CCOCC2)cc1)Nc1ccccc1F	1.5*	.	.	.	0	.	0.14	i
